The results in this text go back to ChEMBL document CHEMBL1146451, “Spirostanol and furostanol glycosides from the fresh tubers of Polianthes tuberosa” (J Nat Prod, 2004).

Converted amounts (≈) assume the structure as drawn.

Broadly, the IC50 is the concentration that inhibits the measured activity by half. Low values mean greater potency, high ones weaker potency.

The test system of this experiment is HeLa. Briefly: Cytotoxicity against human HeLa cells after 72 hrs by MTT assay. It counts as functional, cell-based. The method, boiled down:
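HeLa cells seeded at 2 × 10^4 cells/mL in RPMI 1640, preincubated 12 h at 37 °C in 5% CO2/air. Samples added in DMSO to final 25, 20, 15, 10, 5, 2.5, 1.25, 0.80 µg/mL; DMSO alone in control wells.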
`C[C@@H]1CC[C@@]2(OC1)O[C@H]1C[C@H]3[C@@H]4CC[C@H]5C[C@@H](O[C@@H]6O[C@H](CO)[C@H](O[C@@H]7O[C@H](CO)[C@@H](O)[C@H](O)[C@H]7O[C@@H]7O[C@H](CO)[C@@H](O)[C@H](O)[C@H]7O)[C@H](O)[C@H]6O)CC[C@]5(C)[C@H]4CC(=O)[C@]3(C)[C@H]1[C@@H]2C` displayed an IC50 of 8.61 µg/mL (≈ 9.39 µM).

In the case of `C[C@@H]1CC[C@@]2(OC1)O[C@H]1C[C@H]3[C@@H]4C[C@H](O)[C@H]5C[C@@H](O[C@@H]6O[C@H](CO)[C@H](O[C@@H]7O[C@H](CO)[C@@H](O)[C@H](O[C@@H]8OC[C@@H](O)[C@H](O)[C@H]8O)[C@H]7O[C@@H]7O[C@H](CO)[C@@H](O)[C@H](O[C@@H]8OC[C@@H](O)[C@H](O)[C@H]8O)[C@H]7O)[C@H](O)[C@H]6O)CC[C@]5(C)[C@H]4CC[C@]3(C)[C@H]1[C@@H]2C`, inhibition was half-maximal at 7.5 µg/mL (≈ 6.34 µM) (IC50).

As to `C[C@H](CC[C@@]1(O)O[C@H]2C[C@H]3[C@@H]4CC[C@H]5C[C@@H](O[C@@H]6O[C@H](CO)[C@H](O[C@@H]7O[C@H](CO)[C@@H](O)[C@H](O[C@@H]8OC[C@@H](O)[C@H](O)[C@H]8O)[C@H]7O[C@@H]7O[C@H](CO)[C@@H](O)[C@H](O)[C@H]7O)[C@H](O)[C@H]6O)CC[C@]5(C)[C@H]4CC[C@]3(C)[C@H]2[C@@H]1C)CO[C@@H]1O[C@H](CO)[C@@H](O)[C@H](O)[C@H]1O`, the IC50 was 18.8 µg/mL (≈ 15.5 µM).

`C[C@@H]1CC[C@@]2(OC1)O[C@H]1C[C@H]3[C@@H]4CC[C@H]5C[C@@H](O[C@@H]6O[C@H](CO)[C@H](O[C@@H]7O[C@H](CO)[C@@H](O)[C@H](O[C@@H]8OC[C@@H](O)[C@H](O)[C@H]8O)[C@H]7O[C@@H]7O[C@H](CO)[C@@H](O)[C@H](O[C@@H]8OC[C@@H](O)[C@H](O)[C@H]8O)[C@H]7O)[C@H](O)[C@H]6O)CC[C@]5(C)[C@H]4CC[C@]3(C)[C@H]1[C@@H]2C`: inhibition was half-maximal at 7.2 µg/mL (≈ 6.17 µM) (IC50).

Take `C[C@@H]1CC[C@@]2(OC1)O[C@H]1C[C@H]3[C@@H]4CC[C@H]5C[C@@H](O[C@@H]6O[C@H](CO)[C@H](O[C@@H]7O[C@H](CO)[C@@H](O)[C@H](O[C@@H]8OC[C@@H](O)[C@H](O)[C@H]8O)[C@H]7O[C@@H]7O[C@H](CO)[C@@H](O)[C@H](O[C@@H]8OC[C@@H](O)[C@H](O)[C@H]8O)[C@H]7O)[C@H](O)[C@H]6O)CC[C@]5(C)[C@H]4CC(=O)[C@]3(C)[C@H]1[C@@H]2C`: the IC50 worked out at 4.02 µg/mL (≈ 3.4 µM).

Turning to `C[C@@H]1CC[C@@]2(OC1)O[C@H]1C[C@H]3[C@@H]4CC[C@H]5C[C@@H](O[C@@H]6O[C@H](CO)[C@H](O[C@@H]7O[C@H](CO)[C@@H](O)[C@H](O[C@@H]8OC[C@@H](O)[C@H](O)[C@H]8O)[C@H]7O[C@@H]7O[C@H](CO)[C@@H](O)[C@H](O)[C@H]7O)[C@H](O)[C@H]6O)CC[C@]5(C)[C@H]4CC(=O)[C@]3(C)[C@H]1[C@@H]2C`, the IC50 was determined as 8.17 µg/mL (≈ 7.79 µM).

Take `C[C@@H]1CC[C@@]2(OC1)O[C@H]1C[C@H]3[C@@H]4CC[C@H]5C[C@@H](O[C@@H]6O[C@H](CO)[C@H](O[C@@H]7O[C@H](CO)[C@@H](O)[C@H](O[C@@H]8O[C@H](CO)[C@@H](O)[C@H](O)[C@H]8O)[C@H]7O[C@@H]7O[C@H](CO)[C@@H](O)[C@H](O[C@@H]8OC[C@@H](O)[C@H](O)[C@H]8O)[C@H]7O)[C@H](O)[C@H]6O)CC[C@]5(C)[C@H]4CC(=O)[C@]3(C)[C@H]1[C@@H]2C` [AGAMENOSIDE F]: inhibition was half-maximal at 5.1 µg/mL (≈ 4.21 µM) (IC50).

The molecule `C[C@@H]1CC[C@@]2(OC1)O[C@H]1C[C@H]3[C@@H]4CC[C@H]5C[C@@H](O[C@@H]6O[C@H](CO)[C@H](O[C@@H]7O[C@H](CO)[C@@H](O)[C@H](O[C@@H]8O[C@H](CO)[C@@H](O)[C@H](O)[C@H]8O)[C@H]7O[C@@H]7O[C@H](CO)[C@@H](O)[C@H](O[C@@H]8OC[C@@H](O)[C@H](O)[C@H]8O)[C@H]7O)[C@H](O)[C@H]6O)CC[C@]5(C)[C@H]4CC[C@]3(C)[C@H]1[C@@H]2C` [POLIANTHOSIDE B] registered an IC50 greater than 20 µg/mL.

`C[C@@H]1CC[C@@]2(OC1)O[C@H]1C[C@H]3[C@@H]4CC[C@H]5C[C@@H](O[C@@H]6O[C@H](CO)[C@H](O[C@@H]7O[C@H](CO)[C@@H](O)[C@H](O[C@@H]8O[C@H](CO)[C@@H](O)[C@H](O)[C@H]8O)[C@H]7O[C@@H]7O[C@H](CO)[C@@H](O)[C@H](O[C@@H]8O[C@H](CO)[C@@H](O)[C@H](O)[C@H]8O)[C@H]7O)[C@H](O)[C@H]6O)CC[C@]5(C)[C@H]4CC[C@]3(C)[C@H]1[C@@H]2C` [POLIANTHOSIDE C] showed an IC50 greater than 20 µg/mL.

The molecule `C[C@H](CC[C@@]1(O)O[C@H]2C[C@H]3[C@@H]4CC[C@H]5C[C@@H](O[C@@H]6O[C@H](CO)[C@H](O[C@@H]7O[C@H](CO)[C@@H](O)[C@H](O[C@@H]8OC[C@@H](O)[C@H](O)[C@H]8O)[C@H]7O[C@@H]7O[C@H](CO)[C@@H](O)[C@H](O)[C@H]7O)[C@H](O)[C@H]6O)CC[C@]5(C)[C@H]4CC(=O)[C@]3(C)[C@H]2[C@@H]1C)CO[C@@H]1O[C@H](CO)[C@@H](O)[C@H](O)[C@H]1O` [POLIANTHOSIDE D] displayed an IC50 of 7.86 µg/mL (≈ 6.39 µM).

The molecule `C[C@H](CC[C@@]1(O)O[C@H]2C[C@H]3[C@@H]4CC[C@H]5C[C@@H](O[C@@H]6O[C@H](CO)[C@H](O[C@@H]7O[C@H](CO)[C@@H](O)[C@H](O[C@@H]8OC[C@@H](O)[C@H](O)[C@H]8O)[C@H]7O[C@@H]7O[C@H](CO)[C@@H](O)[C@H](O[C@@H]8OC[C@@H](O)[C@H](O)[C@H]8O)[C@H]7O)[C@H](O)[C@H]6O)CC[C@]5(C)[C@H]4CC(=O)[C@]3(C)[C@H]2[C@@H]1C)CO[C@@H]1O[C@H](CO)[C@@H](O)[C@H](O)[C@H]1O` [POLIANTHOSIDE E] came in with an IC50 of 5.21 µg/mL (≈ 3.83 µM).

In the case of `C[C@H](CC[C@@]1(O)O[C@H]2C[C@H]3[C@@H]4CC[C@H]5C[C@@H](O[C@@H]6O[C@H](CO)[C@H](O[C@@H]7O[C@H](CO)[C@@H](O)[C@H](O[C@@H]8OC[C@@H](O)[C@H](O)[C@H]8O)[C@H]7O[C@@H]7O[C@H](CO)[C@@H](O)[C@H](O[C@@H]8OC[C@@H](O)[C@H](O)[C@H]8O)[C@H]7O)[C@H](O)[C@H]6O)CC[C@]5(C)[C@H]4CC[C@]3(C)[C@H]2[C@@H]1C)CO[C@@H]1O[C@H](CO)[C@@H](O)[C@H](O)[C@H]1O` [POLIANTHOSIDE F], the IC50 stood at 20 µg/mL (≈ 14.8 µM).

`C[C@H](CC[C@@]1(O)O[C@H]2C[C@H]3[C@@H]4CC[C@H]5C[C@@H](O[C@@H]6O[C@H](CO)[C@H](O[C@@H]7O[C@H](CO)[C@@H](O)[C@H](O[C@@H]8O[C@H](CO)[C@@H](O)[C@H](O)[C@H]8O)[C@H]7O[C@@H]7O[C@H](CO)[C@@H](O)[C@H](O[C@@H]8OC[C@@H](O)[C@H](O)[C@H]8O)[C@H]7O)[C@H](O)[C@H]6O)CC[C@]5(C)[C@H]4CC[C@]3(C)[C@H]2[C@@H]1C)CO[C@@H]1O[C@H](CO)[C@@H](O)[C@H](O)[C@H]1O` [POLIANTHOSIDE G] showed an IC50 of 5.36 µg/mL (≈ 3.89 µM).
